Measurements from ChEMBL document CHEMBL1122366, “Potential antiatherosclerotic agents. 3. Substituted benzoic and non benzoic acid analogues of cetaben” (1983).

Key:
Rattus norvegicus [1] = assay: In vivo triglyceride lowering activity when dosed at 0.03 % of the diet; format: functional
Method in brief: (§1)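 Normal rats were dosed in the diet. Serum sterol and triglyceride levels were measured and expressed as the mean percent of control values. Significance versus control was reported at p < 0.05, 0.01 and 0.001.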

Rattus norvegicus [2] = assay: In vivo sterol lowering activity at dose of 0.10 % of the diet; format: functional; method in brief: as §1
Rattus norvegicus [3] = assay: In vivo sterol lowering activity when dosed as 0.03 % of the diet; format: functional; method in brief: as §1
Rattus norvegicus [4] = assay: In vivo sterol lowering activity when dosed as 0.01 % of the diet; format: functional; method in brief: as §1
Rattus norvegicus [5] = assay: In vivo triglyceride lowering activity when dosed as 0.01 % of the diet; format: functional; method in brief: as §1
[6] = target: T1, Sterol O-acyltransferase 1 (Rattus norvegicus) (UniProt O70536); assay: In vitro inhibition of acyl coenzyme A:cholesterol acyltransferase; parameters: concentration or dose not given beside the values; settings: concentration not given here
T1 sequence (whole entry): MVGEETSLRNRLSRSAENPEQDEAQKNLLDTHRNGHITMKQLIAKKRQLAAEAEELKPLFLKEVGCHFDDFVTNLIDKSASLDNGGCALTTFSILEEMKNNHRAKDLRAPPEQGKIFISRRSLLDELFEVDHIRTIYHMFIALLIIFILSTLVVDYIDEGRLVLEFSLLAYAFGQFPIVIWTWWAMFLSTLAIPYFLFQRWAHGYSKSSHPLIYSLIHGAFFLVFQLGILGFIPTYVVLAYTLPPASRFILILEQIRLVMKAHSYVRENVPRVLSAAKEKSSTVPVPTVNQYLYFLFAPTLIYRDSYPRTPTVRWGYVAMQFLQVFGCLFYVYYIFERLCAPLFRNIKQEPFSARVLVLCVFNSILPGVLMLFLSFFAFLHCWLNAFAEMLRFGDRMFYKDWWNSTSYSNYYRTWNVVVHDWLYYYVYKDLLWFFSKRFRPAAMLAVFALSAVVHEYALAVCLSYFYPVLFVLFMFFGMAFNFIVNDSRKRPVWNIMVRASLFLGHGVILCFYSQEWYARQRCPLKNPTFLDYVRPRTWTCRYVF
Method in brief: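 Enzyme fatty acyl-CoA:cholesterol acyltransferase (ACAT), assayed in vitro at a single drug concentration of 5.2 μg/mL. The value is the mean percent inhibition of enzyme activity.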

Rattus norvegicus [7] = assay: In vivo triglyceride lowering activity dosed at 0.10 % of the diet.; format: functional; method in brief: as §1

| SMILES | inhibition [6] | serum triglyceride level, percent of control (Rattus norvegicus [1]) | serum sterol level, percent of control (Rattus norvegicus [2]) | serum sterol level, percent of control (Rattus norvegicus [3]) | serum sterol level, % of control (Rattus norvegicus [4]) | serum triglyceride level, percent of control (Rattus norvegicus [5]) | serum triglyceride, percent of control (Rattus norvegicus [7]) | Diet (Rattus norvegicus [1]) |
| --- | --- | --- | --- | --- | --- | --- | --- | --- |
| CCCCCCCCCCCCCCCCN(C=O)c1ccc(C(=O)OCC)cc1 | 9% | 90% | 96% | 117% | 101% | 102% | 75% | – |
| CCCCCCCCCCCCCCCCNc1ccc(C(=O)O)c(F)c1 | 57% | 79% | <75% | <77% | 93% | 77% | <40% | – |
| CCCCCCCCCCCCCCCCNc1ccc(C(=O)OCC2CO2)cc1 (configuration not stated) | 13% | <60% | <75% | <75% | 92% | <74% | <53% | – |
| CCCCCCCCCCCCCCCCNc1ccc(C(=O)OC2CCCCO2)cc1 (configuration not stated) | 0% | – | <74% | <76% | 91% | 108% | <54% | 98% |
| CCCCCCCCCCCCCCN(CC)c1ccc(C(=O)O)cc1 | < 38% | 92% | 88% | 98% | 93% | 90% | 80% | – |
| CCCCCCCCCCCCCCCCNc1ccc(C2SCCCS2)cc1 | 9% | 114% | 93% | 92% | 102% | 105% | 91% | – |
| CCCCCCCCCCCCCCCCNc1ccc(C(=O)O)c(C)c1 | 38% | 121% | 103% | 100% | 101% | 112% | 105% | – |
| CCCCCCCCCCCCCCCCNc1ccc(C(=O)O)c(OCCCCCCCCCCCCCCCC)c1 | 6% | 82% | 95% | 99% | 90% | 126% | 84% | – |
| CCCCCCCCCCCCCCCCNc1ccc(C(=O)OCC(=O)O)cc1 | 45% | 91% | <83% | 88% | 87% | 76% | <65% | – |
| CCCCCCCCCCCCCCCCNc1ccc(C(=O)Oc2ccccc2)cc1 | 0% | 76% | <84% | 85% | 89% | 105% | <76% | – |
| CCCCCCCCCCCCCCCCNc1ccc(C(=O)CC(=O)C(=O)OC)cc1 | < 43% | 77% | 85% | 96% | 92% | 101% | 81% | – |
| CCCCCCCCCCCCCCCCNc1ccc(C(=O)NC(C)(C)C(=O)O)cc1 | 13% | 90% | 88% | 95% | 89% | 84% | 83% | – |
| CCCCCCCCCCCCCCCCNc1ccc(C(=O)CC#N)cc1 | < 22% | 140% | 115% | 104% | 107% | 132% | 130% | – |

Further lines, with some results ahead:

| inhibition [6] | SMILES | serum triglyceride level, percent of control (Rattus norvegicus [1]) | serum sterol level, percent of control (Rattus norvegicus [2]) | serum sterol level, percent of control (Rattus norvegicus [3]) | serum sterol level, % of control (Rattus norvegicus [4]) | serum triglyceride level, percent of control (Rattus norvegicus [5]) | serum triglyceride, percent of control (Rattus norvegicus [7]) | Diet (Rattus norvegicus [1]) |
| --- | --- | --- | --- | --- | --- | --- | --- | --- |
| < 32% | CCCCCCCCCCCCCCCCNc1ccc(CCCC(=O)O)cc1 | <61% | 97% | 95% | 100% | <68% | <51% | – |
| < 37% | CCCCCCCCCCCCCCCCNc1ccc(C(=O)OCC)c(C(=O)OCC)c1 | 93% | 90% | 99% | 98% | 86% | <72% | – |
| 21% | CCCCCCCCCCCCCCCCNc1ccc(C(=O)NNC(C)=O)cc1 | <74% | 91% | <83% | 93% | 75% | <66% | – |
| 12% | CCCCCCCCCCCCCCCCN(CC(=O)OCC)c1ccc(C(=O)OC)cc1 | 97% | 104% | 100% | 106% | 113% | 104% | – |
| < 28% | CCCCCCCCCCCCCCCCNc1ccc(C(=O)CC(=O)O)cc1 | 90% | 104% | 100% | 105% | 80% | 100% | – |
| 14% | CCCCCCCCCCCCCCCCNc1ccc(C(=O)OCCCO)cc1 | <74% | <68% | <82% | 94% | <67% | <46% | – |
| < 40% | CCCCCCCCCCCCCCCCN(C(C)=O)c1ccc(C(OC(C)=O)C(N)=O)cc1 (configuration not stated) | 86% | 110% | 111% | 109% | 93% | 89% | – |
| 2% | CCCCCCCCCCCCCCCCNc1ccc(C2=NCCCO2)cc1 | 127% | <87% | 100% | 97% | 99% | <68% | – |
| 17% | CCCCCCCCCCCCCCCCNc1ccc(C(=O)OCCO)cc1 | <65% | <83% | 92% | 106% | <75% | <52% | – |
| < 45% | CCCCCCCCCCCCCCCCNc1ccc(C(=O)O)cn1 | 88% | 90% | <84% | 102% | 121% | 94% | – |
| 50% | CCCCCCCCCCCCCCCCNc1ccc(CCC(=O)O)cc1 | <50% | 92% | <80% | 88% | <59% | <37% | – |
| < 48% | CCCCCCCCCCCCCCCCNC1CCC(C(=O)O)CC1 (configuration not stated) | 79% | <75% | <86% | 97% | 75% | 71% | – |
| < 37% | CCCCCCCCCCCCCCCCNC1CCC(C(=O)OC)CC1 (configuration not stated) | 88% | <71% | 92% | 99% | 78% | <63% | – |
